Test results from article PMC3287054 (Bioorganic & medicinal chemistry letters, 2011).
Converted amounts (≈) assume the structure as drawn.

Columns and labels:
[1] = system: C. albicans clinical isolate CaCi-2; test: CaCi-2 growth inhibition in the presence of fluconazole; assay type: cell-based, Candida albicans
Method in brief: (§1)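 Candida albicans clinical isolates were incubated with test compound and a fixed 8 μg/mL fluconazole at 37 °C for 48 h. Growth inhibition was read by Alamar blue fluorometry. Values are the average of at least three runs.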

[2] = system: CaCi-8; test: Fluconazole MIC determination, CaCi-8; assay type: cell-based; conditions: Candida albicans, read-out: MIC for CaCi-8
[3] = system: CaCi-2; test: Fluconazole MIC determination, CaCi-2; assay type: cell-based; conditions: Candida albicans, read-out: MIC for CaCi-2
[4] = system: murine 3T3 fibroblasts; test: Mammalian fibroblast toxicity counterscreen; assay type: cell-based
[5] = Aqueous; assay type: physicochemical; conditions: aqueous / PBS solution, in words
[6] = system: CaCi-2; test: CaCi-2 growth inhibition in the absence of fluconazole; assay type: cell-based, Candida albicans
[7] = system: C. albicans clinical isolate CaCi-8; test: CaCi-8 growth inhibition in the presence of fluconazole; assay type: cell-based, Candida albicans; conditions: at approximately 1 μM, with fluconazole
Method in brief: as §1

[8] = system: Hsp90-dependent signaling pathway; test: Yeast reporter assay, Hsp90-dependent signaling; assay type: cell-based; conditions: Saccharomyces cerevisiae, read-out: IC50 Hsp90-dependent signaling pathway
[9] = system: calcineurin-dependent signaling pathway; test: Yeast reporter assay, calcineurin-dependent signaling; assay type: cell-based; conditions: Saccharomyces cerevisiae, read-out: IC50 calcineurin-dependent signaling pathway

Question: For COC1=C2C[C@@H](C)C[C@H](OC)[C@H](O)[C@@H](C)/C=C(\C)[C@H](OC(N)=O)[C@@H](OC)/C=C\C=C(/C)C(=O)NC(=CC1=O)C2=O [Geldanamycin], which inhibition at 10 µM ([1]; Candida albicans, read-out: Growth inhibition (control)) is on record?
Answer: The inhibition at 10 µM was 100%.

Question: Which results are given for OC(Cn1cncn1)(Cn1cncn1)c1ccc(F)cc1F [fluconazole]?
Answer: MIC [2]: 8 µg/mL (≈ 26.1 µM); MIC [3]: 2 µg/mL (≈ 6.53 µM); inhibition at 8 µg/mL ([1]; Candida albicans, read-out: Baseline growth inhibition in CaCi-2): 60 to 80%

Question: For O=C(c1ccc(Cl)cc1)N1CCN(c2ccnc3cc(Cl)ccc23)CC1 [Compound 1], which “Concentration up to which murine 3T3 fibroblasts showed no response” value [4] is on record?
Answer: The value was > 26 µM.

Question: And the Solubility [5]?
Answer: The Solubility was “poor aqueous solubility”.

Question: And the “Effect on CaCi-2 in the absence of fluconazole” value [6]?
Answer: Its value is “no discernible effect”.

Question: And the “Growth inhibition of CaCi-8” value [7]?
Answer: Its value is 97–100%.

Question: And the “Growth inhibition of CaCi-2” value ([1]; at approximately 1 μM, with fluconazole)?
Answer: The value was 97–100%.

Question: What about the IC50 [8] of the same compound?
Answer: The IC50 was > 26 µM.

Question: What about the IC50 [9] of the same compound?
Answer: The IC50 was > 26 µM.
